PMC8603004 (EFSA Journal, 2021)

How the values were obtained:
[1] = system: Holstein Friesian dairy cows; assay: Dose‐range finding study in dairy cows; assay type: in vivo; conditions: group 10× (16 g 3‐NOP/day, 800 mg/kg complete feed) compared to the control
[2] = Incubation of 14C‐3‐NOP in liver fractions; assay type: in vitro ADME; conditions: Sprague-Dawley, rat, liver cytosol
How it was run: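 14C-labelled test compound was incubated with or without NAD+ in liver S9, cytosol and microsomes from Sprague–Dawley rat, Wistar Han rat, Beagle dog and human. Aliquots were taken at several time points and the proteins precipitated. Supernatants were analysed by liquid scintillation counting and radio-HPLC, and half-life was derived from the time course.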

[3] = Second in vivo toxicokinetic study, metabolic profile in gut and plasma; design: species or system male Wistar rats
How it was run: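 Single oral dose of 500 mg/kg bw 14C-labelled test compound to male Wistar rats. One animal per time point was killed at 1, 2 and 3 h post-dose and blood was collected. Stomach, small intestine, caecum and colon contents were removed for total radioactivity. Metabolites were characterised by NMR and/or LC/MS.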

Wistar rats [4] = assay: Acute inhalation test; assay type: in vivo
Acute inhalation test = assay type: in vivo, Wistar rats; conditions: Wistar, rat, in vivo, inhaled
[5] = Second goat experiment, pre‐dosed 5 days; assay type: in vivo, lactating goat
[6] = system: Salmonella Typhimurium strains TA98, TA100, TA102, TA1535 and TA1537; assay: Ames microsuspension test; assay type: cell-based; conditions: 1.6 to 500 μg/plate, with and without metabolic activation
[7] = Mass balance with volatile trapping and tissue distribution study; assay type: in vivo, male Wistar rats
How it was run: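 Mass balance under OECD TG 417 in male Wistar rats given a single oral dose of 500 mg/kg bw 14C-labelled test compound. Rats were housed individually in air-tight glass metabolism cages. Volatiles were adsorbed in trapping solutions over 0–8 h and 8–24 h, and urine and faeces were collected over 0–24 h. Tissues, carcass and GI contents were taken at 24 h and results expressed as % of dose.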

[8] = Third in vitro rumen fluid trial; conditions: for 3‐NOP concentration remaining after 16 h: 39°C
Wistar rats [9] = assay: 90‐day oral gavage study; assay type: in vivo
Wistar Han rats = assay type: in vivo; conditions: males and females; effects on spermatogenesis and corpora lutea
Beagle dogs = assay: 90‐day oral gavage study; assay type: in vivo
[10] = 3.28 mg/kg bw per day, two days labelled

O=[N+]([O-])OCCCO [3‐NOP, propan‐1,3‐diol‐mononitrate]
Feed intake [1]: significantly (p < 0.05) reduced
half-life [2]: 42 min
Intact compound, share of radioactivity in small intestine content ([3]; 1 and 3 h after 500 mg/kg bw): < 4%
Intact compound, share of radioactivity in stomach content ([3]; 1 and 3 h after 500 mg/kg bw): more than 80%
Radioactivity in plasma ([3]; 1 h post‐dose): 713 μg 3‐NOP‐eq/g
Radioactivity in plasma ([3]; 2 h post‐dose): 522 μg 3‐NOP‐eq/g
Radioactivity in plasma ([3]; 3 h post‐dose): 156 μg 3‐NOP‐eq/g
Overall radioactivity recovered ([3]; after 1 h): 88 % of the dose
Overall radioactivity recovered ([3]; after 2 h): 78 % of the dose
Overall radioactivity recovered ([3]; after 3 h): 58 % of the dose
Radioactivity in urine ([3]; urine 0 to 2 h of one animal): 13.7 % of the applied dose
Mortality (Wistar rats [4]; 1 and 5 mg/L): No mortality occurred
Acute inhalation toxicity class according to the GHS (Wistar rats [4]; rat, in vivo): class 5
No observed adverse effect concentration (NOAEC) (Wistar rats [4]; rat, in vivo): exceed 5 mg/L
LC50 at 4 h (Acute inhalation test): > 5 µg/mL
Radioactivity excreted via faeces [5, 10]: 0.71 % of radioactivity totally app
Radioactivity excreted via milk [5, 10]: 4.48 % of radioactivity totally app
Radioactivity excreted via urine [5, 10]: 1.97 % of radioactivity totally app
Radioactivity in the intestinal tract content [5, 10]: 14.87 % of radioactivity totally app
Radioactivity remaining in the total edible tissues [5, 10]: 8.99 % of radioactivity totally app
Total radioactivity excreted [5, 10]: 7.18%
Total recovery at sacrifice [5, 10]: 31.04%
Radioactive residues in plasma ([5]; 0.5 h after the first administration): 2.31 mg 3‐NOP‐equivalents/kg
Plasma radioactivity associated with the plasma protein fraction ([5]; 0.5 h post‐dose): 4.4%
Radioactivity in the aqueous phase of plasma ([5]; 0.5 h post‐dose): 95.6%
Plasma radioactivity associated with the plasma protein fraction ([5]; 24 h post‐dose): 89.4%
Radioactivity in the aqueous phase of plasma ([5]; 24 h post‐dose): 10.6%
Nitrate esters in the aqueous phase of plasma, not detectable (LOD) ([5]; LOD ≤ 0.07): < 0.07 mg/kg
Nitrate esters in the aqueous milk fraction, not detectable (LOD) ([5]; LOD ≤ 0.21): < 0.21 mg/kg
Radioactive residues in plasma ([5]; at sacrifice): 1.6 mg 3‐NOP‐equivalents/kg
Revertant colonies [6]: No significant increase in the mean number of revertant colonies
Radioactivity exhaled ([7]; 0 to 8 h post‐dose): 64.3%
Dose recovered in faeces ([7]; 0 to 24 h): 1.2 % of the dose
Dose recovered in urine ([7]; 0 to 24 h): 9.8 % of the dose
Radioactivity exhaled ([7]; 8 to 24 h post‐dose): 13.0%
Dose in the gastrointestinal tract content ([7]; 24 h): 0.5 % of the dose
Dose remaining in the tissues and carcass ([7]; 24 h): 7.7 % of the dose
Overall recovery of radioactivity ([7]; 24 h): 99.3%
Dose recovered from the volatile traps (almost all as 14CO2) ([7]; 24 h after single oral 500 mg/kg bw): 77.4 % of the dose
Mean concentration of radioactive compounds in blood ([7]; 24 h post‐dose): 48.7 μg 3‐NOP‐eq/g
Radioactivity concentration in adrenal glands ([7]; 24 h post‐dose): 159.3 μg 3‐NOP‐eq/g
Radioactivity concentration in brain ([7]; 24 h post‐dose): 24.8 μg 3‐NOP‐eq/g
Radioactivity concentration in fat ([7]; 24 h post‐dose): 58.9 μg 3‐NOP‐eq/g
Radioactivity concentration in kidney ([7]; 24 h post‐dose): 118.4 μg 3‐NOP‐eq/g
Radioactivity concentration in liver ([7]; 24 h post‐dose): 184.5 μg 3‐NOP‐eq/g
Radioactivity concentration in muscle ([7]; 24 h post‐dose): 42.4 μg 3‐NOP‐eq/g
3‐NOP concentration remaining after 16 h ([8]; 1 mg/L, anaerobic, n = 6): 0.9%
3‐NOP concentration remaining after 16 h ([8]; aerobic control, n = 2): 39.4%
Radioactivity in the non‐dissolved fractions ([8]; sheep, goat and cow rumen fluids, 1 mg/L, 16 h at 39°C, anaerobic): ≤ 5.5%
NOAEL (Wistar rats [9]; females): 300 mg/kg bw per day
NOAEL (Wistar rats [9]; males, effects on spermatogenesis): 100 mg 3‐NOP/kg bw per day
NOAEL (Wistar Han rats): 100 mg 3‐NOP/kg bw per day
NOAEL (Beagle dogs; females, severe clinical signs in one female): 100 mg 3‐NOP/kg bw per day
NOAEL (Beagle dogs; males): 300 mg 3‐NOP/kg bw per day
